Measurements: ChEMBL document CHEMBL1155748, “New jatrophane diterpenoid esters from Euphorbia turczaninowii” (J Nat Prod, 2001)
Converted amounts (≈) assume the structure as drawn.

Columns and labels:
Mus musculus [1] = species: Mus musculus; assay: Toxicity in mouse assessed as irritant dose causing ear redness after 24 hours by inflammation assay; format: organism-based; settings: in vivo
Procedure, shortened: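 Compound applied to the mouse ear as an acetone (Me2CO) solution. Ear redness was scored 4 and 24 h after application. […] TPA served as the reference irritant.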

B16 = assay: Cytotoxicity against mouse B16 cells by MTT assay; format: functional, cell-based
Mus musculus [2] = species: Mus musculus; assay: Toxicity in mouse assessed as irritant dose causing ear redness after 4 hours by inflammation assay; format: organism-based; settings: in vivo
Procedure, shortened: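 Test solution in Me2CO applied to the mouse ear; ear redness scored 4 and 24 h after application. […] TPA (12-O-tetradecanoylphorbol 13-acetate) run as reference irritant.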

With C=C1[C@H](OC(C)=O)[C@H]2[C@@H](OC(C)=O)[C@@H](C)C[C@]2(OC(C)=O)C(=O)[C@@H](C)/C=C/C(C)(C)C(=O)[C@H](OC(C)=O)[C@H]1OC(C)=O the ID50 (Mus musculus [1]) was greater than 100 µg.

In the case of C=C1[C@H](OC(C)=O)[C@H]2[C@@H](OC(C)=O)[C@@H](C)C[C@]2(OC(C)=O)C(=O)[C@@H](C)/C=C/C(C)(C)C(=O)[C@H](OC(C)=O)[C@H]1OC(=O)c1ccccc1, the ID50 (Mus musculus [1]) is reported as greater than 100 µg.

In the case of C=C1[C@H](OC(C)=O)[C@@H](OC(C)=O)[C@@H](OC(C)=O)C(C)(C)/C=C/[C@H](C)C(=O)[C@@]2(OC(C)=O)C[C@@](C)(OC(=O)c3ccccc3)[C@H](OC(C)=O)[C@@H]2[C@H]1OC(C)=O, the ID50 (Mus musculus [1]) is reported as greater than 100 µg and the IC50 (B16) is reported as greater than 5 µg/mL.

C=C1[C@H](OC(=O)c2ccccc2)[C@@H](OC(C)=O)[C@@H](OC(C)=O)C(C)(C)/C=C/[C@H](C)C(=O)[C@@]2(OC(C)=O)C[C@@](C)(OC(C)=O)[C@H](OC(C)=O)[C@@H]2[C@H]1OC(C)=O gave an ID50 (Mus musculus [1]) greater than 100 µg and an IC50 (B16) greater than 5 µg/mL.

C=C1[C@H](OC(C)=O)[C@H]2[C@@H](OC(C)=O)[C@](C)(OC(=O)c3ccccc3)C[C@]2(OC(C)=O)C(=O)[C@@H](C)/C=C/C(C)(C)C(=O)[C@H](OC(C)=O)[C@H]1OC(C)=O gave an ID50 (Mus musculus [1]) greater than 100 µg.

C=C1[C@H](OC(=O)c2ccccc2)[C@@H](OC(C)=O)[C@@H](OC(C)=O)C(C)(C)/C=C/[C@H](C)C(=O)[C@@]2(OC(C)=O)C[C@H](C)[C@H](OC(C)=O)[C@@H]2[C@H]1OC(C)=O was tested, and the ID50 (Mus musculus [1]) was greater than 100 µg.

Compound CCCCCCCCCCCCCC(=O)O[C@@H]1[C@@H](C)[C@@]2(O)[C@@H](C=C(CO)C[C@]3(O)C(=O)C(C)=C[C@@H]23)[C@@H]2C(C)(C)[C@]12OC(C)=O [PHORBOL MYRISTATE ACETATE] has an ID50 (Mus musculus [1]) of 0.0085 µg and an ID50 (Mus musculus [2]) of 0.012 µg.

With CC[C@]1(O)C[C@@H]2CN(CCc3c([nH]c4ccccc34)[C@@](C(=O)OC)(c3cc4c(cc3OC)N(C)[C@H]3[C@@](O)(C(=O)OC)[C@H](OC(C)=O)[C@]5(CC)C=CCN6CC[C@]43[C@@H]65)C2)C1 [VINBLASTINE] the IC50 (B16) was 3.6 µg/mL (≈ 4.44 µM).
